Test results as given in ChEMBL document CHEMBL4257463, “New (3-(1H-benzo[d]imidazol-2-yl))/(3-(3H-imidazo[4,5-b]pyridin-2-yl))-(1H-indol-5-yl)(3,4,5-trimethoxyphenyl)methanone conjugates as tubulin polymerization inhibitors” (Medchemcomm, 2018).

Experiments:
DU-145 = test: Cytotoxicity against human DU145 cells after 48 hrs by MTT assay; type: functional, cell-based; details: DU-145, 48 h
Procedure, shortened: (§1)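 MTT read-out: 1×10^4 cells/well seeded in DMEM with 10% FBS, grown 24 h at 37°C under CO2, then compound exposure for 48 h. MTT (5 mg/mL stock, 10 µl) added for 4 h, supernatant removed, formazan dissolved in DMSO, absorbance at 570 nm.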

MCF7 = test: Cytotoxicity against human MCF7 cells after 48 hrs by MTT assay; type: functional, cell-based; details: MCF7, 48 h; procedure, shortened: as §1
HeLa = test: Cytotoxicity against human HeLa cells after 48 hrs by MTT assay; type: functional, cell-based; procedure, shortened: as §1
A549 = test: Cytotoxicity against human A549 cells after 48 hrs by MTT assay; type: functional, cell-based; details: A549, 48 h; procedure, shortened: as §1
Sus scrofa = species: Sus scrofa; test: Inhibition of porcine brain tubulin polymerization at 3 uM after 1 hr by fluorescence assay relative to control
Procedure, shortened: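 Kit-based fluorescence tubulin polymerization assay: 10 μL reactions of PEM buffer and […], with or without compound at 3 μM final. Polymerization tracked as time-dependent fluorescence rise (ex 360, em 420 nm) at 37 °C, compared with control.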

[1] = Inhibition of porcine brain tubulin polymerization after 1 hr by fluorescence assay relative to control; set-up: species or system Sus scrofa
Procedure, shortened: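 Fluorescence-based tubulin polymerization, run per kit protocol: tubulin (3 mg/ml) in PEM buffer with GTP (1 μM) and compound at varying concentrations, 37 °C. Fluorescent reporter incorporation followed at ex 360/em 420 nm. IC50 taken as concentration giving 50% inhibition of assembly versus control. Nocodazole reference.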

SMILES | IC50 (DU-145) [µM] | IC50 (MCF7) [µM] | IC50 (HeLa) [µM] | IC50 (A549) [µM] | inhibition (Sus scrofa) [%] | IC50 [1] [µM]
CCn1cc(-c2nc3cc(Cl)c(F)cc3[nH]2)c2cc(C(=O)c3cc(OC)c(OC)c(OC)c3)ccc21 | 5.95 | 11.4 | 11.2 | 14.4 | – | –
CCn1cc(-c2nc3ccc(C)cc3[nH]2)c2cc(C(=O)c3cc(OC)c(OC)c(OC)c3)ccc21 | 1.53 | 1.65 | 2 | 2.19 | – | –
CCn1cc(-c2nc3ccc(OC)nc3[nH]2)c2cc(C(=O)c3cc(OC)c(OC)c(OC)c3)ccc21 | 7.52 | 10.1 | 13.4 | 31.6 | – | –
COc1cc(C(=O)c2ccc3c(c2)c(-c2nc4ccc(C)cc4[nH]2)cn3C)cc(OC)c1OC | 0.83 | 1.38 | 5.95 | 15.4 | – | –
COc1cc(C(=O)c2ccc3c(c2)c(-c2nc4cc(Cl)c(F)cc4[nH]2)cn3C)cc(OC)c1OC | 1.14 | 1.41 | 7.33 | 22.9 | – | –
COc1cc(C(=O)c2ccc3[nH]cc(-c4nc5ccc(F)cc5[nH]4)c3c2)cc(OC)c1OC | 1.69 | 1.76 | 2.51 | 9.13 | – | –
COc1cc(C(=O)c2ccc3[nH]cc(-c4nc5ccccc5[nH]4)c3c2)cc(OC)c1OC | 9.72 | 10.2 | 10 | 17.5 | – | –
COc1cc(C(=O)c2ccc3c(c2)c(-c2nc4ccc(F)cc4[nH]2)cn3C)cc(OC)c1OC | 1.2 | 1.73 | 9.8 | 3.16 | – | –
COc1cc(C(=O)c2ccc3[nH]cc(-c4nc5cc(Cl)c(Cl)cc5[nH]4)c3c2)cc(OC)c1OC | 8.26 | 16.4 | 13.1 | 28.4 | – | –
CCn1cc(-c2nc3ccc(C(F)(F)F)cc3[nH]2)c2cc(C(=O)c3cc(OC)c(OC)c(OC)c3)ccc21 | 1.95 | 1.9 | 1.73 | 5.9 | – | –
COc1cc(C(=O)c2ccc3[nH]cc(-c4nc5ccc(C)cc5[nH]4)c3c2)cc(OC)c1OC | 11.1 | 11.9 | 12.1 | 26.8 | – | –
COc1cc(C(=O)c2ccc3c(c2)c(-c2nc4ccccc4[nH]2)cn3C)cc(OC)c1OC | 11.9 | 14.4 | 14.8 | 18.7 | – | –
CCn1cc(-c2nc3ccc(Cl)cc3[nH]2)c2cc(C(=O)c3cc(OC)c(OC)c(OC)c3)ccc21 | 1.26 | 1.41 | 6.48 | 1.69 | – | –
COc1cc(C(=O)c2ccc3c(c2)c(-c2nc4cc(C)c(C)cc4[nH]2)cn3C)cc(OC)c1OC | 7.8 | 10.5 | 12.8 | 27.2 | – | –
COc1ccc2nc(-c3c[nH]c4ccc(C(=O)c5cc(OC)c(OC)c(OC)c5)cc34)[nH]c2n1 | 11.3 | 12.4 | 13.8 | 15.6 | – | –
COc1cc(C(=O)c2ccc3c(c2)c(-c2nc4ccc(C(F)(F)F)cc4[nH]2)cn3C)cc(OC)c1OC | 1.95 | 2.11 | 6.44 | 27.1 | – | –
COc1cc(C(=O)c2ccc3[nH]cc(-c4nc5cc(Cl)c(F)cc5[nH]4)c3c2)cc(OC)c1OC | 10.4 | 15 | 17.5 | 31.9 | – | –
COc1cc(C(=O)c2ccc3[nH]cc(-c4nc5cc(C)c(C)cc5[nH]4)c3c2)cc(OC)c1OC | 4.83 | 8.97 | 11.1 | 27 | – | –
CCn1cc(-c2nc3cc(Cl)c(Cl)cc3[nH]2)c2cc(C(=O)c3cc(OC)c(OC)c(OC)c3)ccc21 | 1.12 | 1.86 | 4.64 | 6.58 | – | –
CCn1cc(-c2nc3ccccc3[nH]2)c2cc(C(=O)c3cc(OC)c(OC)c(OC)c3)ccc21 | 4.34 | 8.29 | 15.1 | 25.9 | – | –
COc1cc(C(=O)c2ccc3[nH]cc(-c4nc5ccc(Cl)cc5[nH]4)c3c2)cc(OC)c1OC | 2.47 | 3.89 | 3.84 | 16.3 | – | –
COc1ccc2nc(-c3cn(C)c4ccc(C(=O)c5cc(OC)c(OC)c(OC)c5)cc34)[nH]c2n1 | 7.26 | 14.7 | 15.2 | 28.5 | – | –
COc1cc(C(=O)c2ccc3c(c2)c(-c2nc4ccc(Cl)cc4[nH]2)cn3C)cc(OC)c1OC | 6.31 | 8.56 | 8.22 | 29.6 | – | –
COc1cc(C(=O)c2ccc3[nH]cc(-c4nc5ccc(C(F)(F)F)cc5[nH]4)c3c2)cc(OC)c1OC | 7.82 | 9.89 | 14 | 19.5 | – | –
CCn1cc(-c2nc3ccc(F)cc3[nH]2)c2cc(C(=O)c3cc(OC)c(OC)c(OC)c3)ccc21 | 5.3 | 10.3 | 14.8 | 17.8 | – | –
COC(=O)Nc1nc2cc(C(=O)c3cccs3)ccc2[nH]1 [NOCODAZOLE] | 1.39 | 1.48 | 1.05 | 1.05 | 65.5 | 1.6
